Values after ≈ are worked out from the molar mass of the structure shown.
Key:
Type in all cases: functional
[1] = test system: Human alphaherpesvirus 1; test: Antiviral activity of the compound, determined by plaque-reduction assay against Herpes simplex virus (HSV) type 1, BW5 strain in Vero cells; conditions: Human alphaherpesvirus 1, Vero; read-out: ID50 (the source's name)
Outline: (§1)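 Plaque reduction: confluent monolayers (Vero for HSV, MRC-5 for HCMV) infected with 30-50 PFU in PBS, 1 h adsorption, then compound dilutions in EMEM with 10% fetal bovine serum; 48 h at 37 °C, 5% CO2; fixed, Carbol fuchsin stained, plaques counted. ID50 = concentration reducing plaque number by 50% versus virus control.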

[2] = test system: Human alphaherpesvirus 1; test: Antiviral activity of the compound, determined by plaque-reduction assay against thymidine kinase deficient Herpes simplex virus type 1, Z826 strain in Vero cells; conditions: Human alphaherpesvirus 1, Vero; read-out: ID50 (the source's name); outline: as §1
[3] = test system: Human alphaherpesvirus 2; test: Antiviral activity determined by plaque-reduction assay against Herpes simplex virus type 2, G strain in Vero cells; conditions: Human alphaherpesvirus 2, Vero; read-out: ID50 (the source's name); outline: as §1
[4] = test system: Human betaherpesvirus 5; test: Antiviral activity determined by plaque-reduction assay against Human cytomegalovirus, AD-169 strain in MRC-5 cells; conditions: Human betaherpesvirus 5, MRC5; read-out: ID50 (the source's name); outline: as §1
[5] = species on record: Cavia porcellus; test: Total score of healing period in HSV-1 cutaneous infection in guinea pig at 5% ACV
[6] = species on record: Cavia porcellus; test: Total score of lesion formation in HSV-1 cutaneous infection in guinea pig at 5% ACV
[7] = species on record: Cavia porcellus; test: Duration of time of lesion formation in HSV-1 cutaneous infection in guinea pig at 5%ACV
[8] = species on record: Cavia porcellus; test: Mean of severity score obtained from five different individuals at 5% ACV
[9] = species on record: Cavia porcellus; test: Duration of time of healing period in HSV-1 cutaneous infection in guinea pig at 5%ACV
[10] = test system: Human alphaherpesvirus 1; test: In vitro antiviral activity of the compound, determined by plaque-reduction assay against Herpes simplex virus (HSV) type 1, BW5 strain in Vero cells; conditions: Human alphaherpesvirus 1, Vero; read-out: ID50 (the source's name); outline: as §1
[11] = test system: Human alphaherpesvirus 1; test: In vitro antiviral activity of the compound, determined by plaque-reduction assay against thymidine kinase deficient Herpes simplex virus type 1, Z826 strain in Vero cells; conditions: Human alphaherpesvirus 1, Vero; read-out: ID50 (the source's name); outline: as §1
[12] = test system: Human alphaherpesvirus 2; test: In vitro antiviral activity determined by plaque-reduction assay against Herpes simplex virus type 2, G strain in Vero cells; conditions: Human alphaherpesvirus 2, Vero; read-out: ID50 (the source's name); outline: as §1
[13] = test system: Mus musculus; test: Percentage survival of mice after intraperitoneal administration of compound at 100 mg/kg per day in experiment 1; survival/ tested =7/10; conditions: ip
Outline: (§2)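 Female Swiss mice (16–18 g) infected ip with (2-6) × 10^2 PFU HSV 1 HL-34, randomized into groups of 10. Ip dosing started 3 h postinfection, twice daily for 5 consecutive days; vehicle 0.2% carboxymethylcellulose with 0.2% Tween 80 in water. Mortality followed 21 days; survival by Fisher's exact test, mean survival time by Gehan-Wilcoxon.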

[14] = test system: Mus musculus; test: Percentage survival of mice after intraperitoneal administration of compound at 200 mg/kg per day in experiment 1; survival/ tested =3/4; conditions: ip
[15] = test system: Mus musculus; test: Percentage survival of mice after intraperitoneal administration of compound at 200 mg/kg per day in experiment 2; survival/ tested =7/9; conditions: ip; outline: as §2
[16] = test system: Mus musculus; test: Percentage survival of mice after intraperitoneal administration of compound at 50 mg/kg per day in experiment 1; survival/ tested =5/10; conditions: ip; outline: as §2
[17] = species on record: Cavia porcellus; test: Total score of healing period in HSV-1 cutaneous infection in guinea pig 1%HPMPC
[18] = species on record: Cavia porcellus; test: Total score of healing period in HSV-1 cutaneous infection in guinea pig at 0.1% HPMPC
[19] = species on record: Cavia porcellus; test: Total score of healing period in HSV-1 cutaneous infection in guinea pig at 5% HPMPC
[20] = species on record: Cavia porcellus; test: Total score of lesion formation in HSV-1 cutaneous infection in guinea pig at 0.1% HPMPC
[21] = species on record: Cavia porcellus; test: Total score of lesion formation in HSV-1 cutaneous infection in guinea pig at 1% HPMPC
[22] = species on record: Cavia porcellus; test: Total score of lesion formation in HSV-1 cutaneous infection in guinea pig at 5% HPMPC
[23] = species on record: Cavia porcellus; test: Duration of time of lesion formation in HSV-1 cutaneous infection in guinea pig at 1% HPMPC
[24] = species on record: Cavia porcellus; test: Duration of time of lesion formation in HSV-1 cutaneous infection in guinea pig at 5% HPMPC
[25] = species on record: Cavia porcellus; test: Mean of severity score obtained from five different individuals at 1% HPMPC
[26] = species on record: Cavia porcellus; test: Mean of severity score obtained from five different individuals at 5% HPMPC
[27] = species on record: Cavia porcellus; test: Duration of time of healing period in HSV-1 cutaneous infection in guinea pig at 0.1% HPMPC
[28] = species on record: Cavia porcellus; test: Duration of time of healing period in HSV-1 cutaneous infection in guinea pig at 1% HPMPC
[29] = species on record: Cavia porcellus; test: Duration of time of healing period in HSV-1 cutaneous infection in guinea pig at 5% HPMPC
[30] = species on record: Cavia porcellus; test: Duration of time of lesion formation in HSV-1 cutaneous infection in guinea pig at 0.1% HPMPC
[31] = test system: Mus musculus; test: Mean survival time of mice was determined after intraperitoneal administration of compound at 0.1 mg/kg per day in experiment 2; outline: as §2
[32] = test system: Mus musculus; test: Mean survival time of mice was determined after intraperitoneal administration of compound at 1 mg/kg per day in experiment 2; outline: as §2
[33] = test system: Mus musculus; test: Mean survival time of mice was determined after intraperitoneal administration of compound at 10 mg/kg per day in experiment 1; outline: as §2
[34] = test system: Mus musculus; test: Mean survival time of mice was determined after intraperitoneal administration of compound at 100 mg/kg per day in experiment 1; outline: as §2
[35] = test system: Mus musculus; test: Mean survival time of mice was determined after intraperitoneal administration of compound at 200 mg/kg per day in experiment 1; outline: as §2
[36] = test system: Mus musculus; test: Percentage survival of mice after intraperitoneal administration of compound at 0.1 mg/kg per day in experiment 2; survival/ tested =5/10; conditions: ip; outline: as §2
[37] = test system: Mus musculus; test: Percentage survival of mice after intraperitoneal administration of compound at 100 mg/kg per day in experiment 1; survival/ tested =10/10; conditions: ip; outline: as §2
[38] = test system: Mus musculus; test: Percentage survival of mice after intraperitoneal administration of compound at 10 mg/kg per day in experiment 1; survival/ tested =10/10; conditions: ip; outline: as §2
[39] = test system: Mus musculus; test: Percentage survival of mice after intraperitoneal administration of compound at 10 mg/kg per day in experiment 2; survival/ tested =10/10; conditions: ip; outline: as §2
[40] = test system: Mus musculus; test: Percentage survival of mice after intraperitoneal administration of compound at 1 mg/kg per day in experiment 2; survival/ tested =9/10; conditions: ip; outline: as §2
[41] = test system: Mus musculus; test: Percentage survival of mice after intraperitoneal administration of compound at 200 mg/kg per day in experiment 1; survival/ tested =10/10; conditions: ip; outline: as §2
[42] = test system: Mus musculus; test: Mean survival time of mice was determined after intraperitoneal administration of compound at 10 mg/kg per day in experiment 2; outline: as §2
[43] = species on record: Cavia porcellus; test: Mean of severity score obtained from five different individuals at 0.1% HPMPC

Question: Which results are given for `Nc1ncnc2c1ncn2C[C@@H](CO)OCP(=O)(O)O`?
Answer: IC50 [1]: 9.3 µg/mL (≈ 30.7 µM); IC50 [2]: 3.2 µg/mL (≈ 10.6 µM); IC50 [3]: 25.2 µg/mL (≈ 83.1 µM); IC50 [4]: 0.27 µg/mL (≈ 0.89 µM)

Question: With `Nc1ccn(CCOCP(=O)(O)O)c(=O)n1` as the molecule, how does the IC50 [1] read?
Answer: Its IC50 is over 100 µg/mL.

Question: And the IC50 [3]?
Answer: The IC50 was over 100 µg/mL.

Question: And the IC50 [4]?
Answer: The IC50 was over 2.7 µg/mL.

Question: Which results are given for `Nc1nc2c(ncn2COCCO)c(=O)[nH]1` [ACYCLOVIR]?
Answer: Total score [5]: 60.4; Total score [6]: 14; Duration time [7]: 5.4; Severity mean [8]: 2.4; Duration time [9]: 4.2; IC50 [10]: 0.5 µg/mL (≈ 2.22 µM); IC50 [11]: 4.3 µg/mL (≈ 19.1 µM); IC50 [12]: 0.3 µg/mL (≈ 1.33 µM); survival at 100 mg/kg/day [13]: 70%; survival at 200 mg/kg/day [14]: 75%; survival at 200 mg/kg/day [15]: 78%; survival at 50 mg/kg/day [16]: 50%

Question: How did the Total score [17] turn out when `Nc1ccn(C[C@@H](CO)OCP(=O)(O)O)c(=O)n1.O.O` [CIDOFOVIR] was run?
Answer: The Total score was 75.

Question: What about the Total score [18] of the same molecule?
Answer: Its Total score is 72.8.

Question: And the Total score [19]?
Answer: Its Total score is 85.4.

Question: What about the Total score [20] of the same molecule?
Answer: The Total score was 8.2.

Question: What about the Total score [21] of the same molecule?
Answer: Its Total score is 7.

Question: And the Total score [22]?
Answer: The Total score was 3.

Question: And the Duration time [23]?
Answer: The Duration time was 3.8.

Question: What about the Duration time [24] of the same molecule?
Answer: Its Duration time is 2.2.

Question: And the Severity mean [25]?
Answer: The Severity mean was 1.

Question: And the Severity mean [26]?
Answer: The Severity mean was 0.8.

Question: And the Duration time [27]?
Answer: Its Duration time is 4.4.

Question: And the Duration time [28]?
Answer: Its Duration time is 3.8.

Question: And the Duration time [29]?
Answer: Its Duration time is 4.2.

Question: And the Duration time [30]?
Answer: Its Duration time is 3.8.

Question: And the IC50 [1]?
Answer: Its IC50 is 5.4 µg/mL.

Question: And the IC50 [2]?
Answer: Its IC50 is 0.7 µg/mL.

Question: What about the IC50 [3] of the same molecule?
Answer: Its IC50 is 2.3 µg/mL.

Question: What about the IC50 [4] of the same molecule?
Answer: The IC50 was 0.22 µg/mL.

Question: And the Mean survival time [31]?
Answer: Its Mean survival time is 14.9 days.

Question: And the Mean survival time [32]?
Answer: The Mean survival time was 19.7 days.

Question: What about the Mean survival time [33] of the same molecule?
Answer: Its Mean survival time is 21 days.

Question: What about the Mean survival time [34] of the same molecule?
Answer: The Mean survival time was 21 days.

Question: What about the Mean survival time [35] of the same molecule?
Answer: Its Mean survival time is 21 days.

Question: What about the survival at 0.1 mg/kg/day [36] of the same molecule?
Answer: The survival at 0.1 mg/kg/day was 50%.

Question: And the survival at 100 mg/kg/day [37]?
Answer: The survival at 100 mg/kg/day was 100%.

Question: What about the survival at 10 mg/kg/day [38] of the same molecule?
Answer: Its survival at 10 mg/kg/day is 100%.

Question: And the survival at 10 mg/kg/day [39]?
Answer: Its survival at 10 mg/kg/day is 100%.

Question: What about the survival at 1 mg/kg/day [40] of the same molecule?
Answer: The survival at 1 mg/kg/day was 90%.

Question: What about the survival at 200 mg/kg/day [41] of the same molecule?
Answer: Its survival at 200 mg/kg/day is 100%.

Question: And the Mean survival time [42]?
Answer: Its Mean survival time is 21 days.

Question: What about the Severity mean [43] of the same molecule?
Answer: Its Severity mean is 1.4.

Question: Which results are given for `Nc1nc2c(ncn2COC(CO)CO)c(=O)[nH]1` [GANCICLOVIR]?
Answer: IC50 [1]: 0.23 µg/mL (≈ 0.901 µM); IC50 [2]: > 10 µg/mL; IC50 [3]: 0.94 µg/mL (≈ 3.68 µM); IC50 [4]: 1.8 µg/mL (≈ 7.05 µM)

From ChEMBL document CHEMBL1124514, “Synthesis and antiviral activity of the nucleotide analogue (S)-1-[3-hydroxy-2-(phosphonylmethoxy)propyl]cytosine” (1989)
